Measurements from ChEMBL document CHEMBL3603779, “Identification and Optimization of Benzimidazole Sulfonamides as Orally Bioavailable Sphingosine 1-Phosphate Receptor 1 Antagonists with in Vivo Activity” (J Med Chem, 2015).
The source made the active and inactive calls. The rule behind the calls is not given here.

Experiments:
[1] = target: Sphingosine 1-phosphate receptor 1 (Mus musculus) (UniProt O08530); assay: Antagonist activity against mouse S1P1 receptor expressed in human U2OS cells co-expressing GFP assessed as inhibition of S1P-induced receptor translocation; format: cell-based
Cytochrome P450 3A4 = Cytochrome P450 3A4 (Homo sapiens, UniProt P08684); assay: Induction of CYP3A4 activation in human hepatocytes at 0.2 to 20 uM incubated for 48 hrs using testosterone substrate; format: ADME, cell-based, Hepatocyte
Method in brief: (§1)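 Primary human hepatocytes seeded on collagen and cultured in collagen-Matrigel sandwich. On day 3 they are treated for 48 h with DMSO, test compound at varying concentrations, or reference inducer (3-methylcholanthrene for CYP1A2, phenobarbital for CYP2B6, rifampicin for CYP3A4/5). Probe substrates are then added (phenacetin, bupropion, testosterone) and marker metabolites quantified (acetaminophen, hydroxybupropion, 6-β-hydroxytestosterone).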

Cytochrome P450 3A5 [2] = target: T1, Cytochrome P450 3A5 (Homo sapiens, UniProt P20815); assay: Induction of CYP3A5 activation in human hepatocytes at 2 uM incubated for 48 hrs using testosterone substrate; format: ADME, cell-based, Hepatocyte; method in brief: as §1
[3] = Intrinsic clearance in human liver microsomes pre-incubated at 37 degC for 5 mins before NADPH addition by LCMS/MS method; format: ADME; conditions: read-out: CLH
[4] = Oral bioavailability in Han Wistar rat at 5 to 10 mg/kg by LC-MS/MS method; format: ADME, organism-based; conditions: in vivo
Cytochrome P450 3A5 [5] = target: T1, Cytochrome P450 3A5; assay: Induction of CYP3A5 activation in human hepatocytes at 0.2 to 20 uM incubated for 48 hrs using testosterone substrate; format: ADME, cell-based, Hepatocyte; method in brief: as §1
[6] = target: Sphingosine 1-phosphate receptor 1 (Homo sapiens, UniProt P21453); assay: Antagonist activity against human S1P1 receptor expressed in human U2OS cells co-expressing GFP assessed as inhibition of S1P-induced receptor translocation; format: cell-based
Method in brief: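 Cellular S1P1 translocation (internalization) assay with antagonist; EC50 reported as mean of at least three separate determinations ± standard deviation.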

Cytochrome P450 1A2 = target: T2, Cytochrome P450 1A2 (Homo sapiens, UniProt P05177); assay: Induction of CYP1A2 activation in human hepatocytes at 0.2 to 20 uM incubated for 48 hrs using phenacetin substrate; format: ADME, cell-based, Hepatocyte; method in brief: as §1
T2 sequence (P05177 whole entry): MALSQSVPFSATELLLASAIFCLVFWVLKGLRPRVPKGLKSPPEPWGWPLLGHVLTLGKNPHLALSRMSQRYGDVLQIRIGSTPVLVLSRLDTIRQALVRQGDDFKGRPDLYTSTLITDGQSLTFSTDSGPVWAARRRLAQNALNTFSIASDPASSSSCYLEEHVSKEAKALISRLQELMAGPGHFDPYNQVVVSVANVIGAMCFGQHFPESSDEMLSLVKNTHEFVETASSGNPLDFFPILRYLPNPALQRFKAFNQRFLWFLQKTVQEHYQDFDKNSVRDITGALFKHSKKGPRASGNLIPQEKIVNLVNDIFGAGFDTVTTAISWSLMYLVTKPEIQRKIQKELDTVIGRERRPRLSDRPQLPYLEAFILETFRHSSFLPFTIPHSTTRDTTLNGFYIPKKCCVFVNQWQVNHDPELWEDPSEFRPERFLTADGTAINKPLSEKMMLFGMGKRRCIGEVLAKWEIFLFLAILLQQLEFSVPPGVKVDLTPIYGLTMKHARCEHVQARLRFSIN

Cytochrome P450 2B6 = target: T3, Cytochrome P450 2B6 (Homo sapiens, UniProt P20813); assay: Induction of CYP2B6 activation in human hepatocytes at 0.2 to 20 uM incubated for 48 hrs using bupropion substrate; format: ADME, cell-based, Hepatocyte; method in brief: as §1
T3 sequence (P20813 whole entry): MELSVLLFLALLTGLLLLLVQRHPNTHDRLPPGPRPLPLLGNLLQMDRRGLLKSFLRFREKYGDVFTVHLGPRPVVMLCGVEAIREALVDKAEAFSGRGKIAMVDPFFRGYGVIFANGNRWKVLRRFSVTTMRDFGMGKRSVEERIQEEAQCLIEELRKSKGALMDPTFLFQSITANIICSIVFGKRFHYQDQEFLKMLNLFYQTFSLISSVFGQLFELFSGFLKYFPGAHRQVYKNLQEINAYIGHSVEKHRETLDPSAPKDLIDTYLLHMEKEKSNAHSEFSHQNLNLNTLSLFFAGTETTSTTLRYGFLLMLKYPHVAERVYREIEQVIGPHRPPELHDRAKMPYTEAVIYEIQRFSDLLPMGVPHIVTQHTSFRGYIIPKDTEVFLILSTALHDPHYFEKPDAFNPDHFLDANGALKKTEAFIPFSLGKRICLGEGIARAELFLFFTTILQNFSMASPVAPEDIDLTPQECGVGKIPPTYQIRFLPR

[7] = Clearance in Han Wistar rat at 2 to 4 mg/kg, iv by LC-MS/MS method; format: ADME, organism-based; conditions: in vivo

T1 sequence (P20815 whole entry): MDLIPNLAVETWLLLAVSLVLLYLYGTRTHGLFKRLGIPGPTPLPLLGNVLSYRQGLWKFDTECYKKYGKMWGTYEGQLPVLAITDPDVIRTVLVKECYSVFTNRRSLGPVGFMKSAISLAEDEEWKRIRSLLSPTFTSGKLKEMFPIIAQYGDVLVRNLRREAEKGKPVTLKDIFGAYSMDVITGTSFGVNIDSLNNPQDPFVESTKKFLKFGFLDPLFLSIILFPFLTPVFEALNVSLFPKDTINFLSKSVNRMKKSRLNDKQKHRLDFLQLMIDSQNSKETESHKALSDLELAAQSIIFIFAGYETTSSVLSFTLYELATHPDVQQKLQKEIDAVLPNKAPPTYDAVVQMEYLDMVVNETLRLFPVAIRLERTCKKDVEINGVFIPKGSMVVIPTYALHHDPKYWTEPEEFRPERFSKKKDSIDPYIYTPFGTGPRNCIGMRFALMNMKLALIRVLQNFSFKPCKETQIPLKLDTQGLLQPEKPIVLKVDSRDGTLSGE
Sequence of Sphingosine 1-phosphate receptor 1 (P21453 whole entry): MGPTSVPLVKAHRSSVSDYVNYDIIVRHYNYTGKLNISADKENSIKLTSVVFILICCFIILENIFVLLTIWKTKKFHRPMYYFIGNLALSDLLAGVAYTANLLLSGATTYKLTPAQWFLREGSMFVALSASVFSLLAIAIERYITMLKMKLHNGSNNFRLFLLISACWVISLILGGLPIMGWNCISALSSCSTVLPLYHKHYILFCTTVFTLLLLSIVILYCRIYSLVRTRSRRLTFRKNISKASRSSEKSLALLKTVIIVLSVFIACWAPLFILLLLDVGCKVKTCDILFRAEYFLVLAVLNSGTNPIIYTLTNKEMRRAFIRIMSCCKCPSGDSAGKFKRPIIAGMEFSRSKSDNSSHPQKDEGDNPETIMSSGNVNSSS
Sequence of Sphingosine 1-phosphate receptor 1 (Mus musculus) (O08530 whole entry): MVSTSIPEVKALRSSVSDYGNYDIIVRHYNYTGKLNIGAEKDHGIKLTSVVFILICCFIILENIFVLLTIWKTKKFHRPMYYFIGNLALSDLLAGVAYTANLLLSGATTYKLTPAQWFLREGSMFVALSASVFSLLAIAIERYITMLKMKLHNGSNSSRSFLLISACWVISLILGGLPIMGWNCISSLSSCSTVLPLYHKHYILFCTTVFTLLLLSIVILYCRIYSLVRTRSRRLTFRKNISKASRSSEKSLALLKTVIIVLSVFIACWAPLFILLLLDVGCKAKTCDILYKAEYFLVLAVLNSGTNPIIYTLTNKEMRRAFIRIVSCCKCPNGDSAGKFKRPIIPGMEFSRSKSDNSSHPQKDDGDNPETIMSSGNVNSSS
Sequence of Cytochrome P450 3A4 (P08684 whole entry): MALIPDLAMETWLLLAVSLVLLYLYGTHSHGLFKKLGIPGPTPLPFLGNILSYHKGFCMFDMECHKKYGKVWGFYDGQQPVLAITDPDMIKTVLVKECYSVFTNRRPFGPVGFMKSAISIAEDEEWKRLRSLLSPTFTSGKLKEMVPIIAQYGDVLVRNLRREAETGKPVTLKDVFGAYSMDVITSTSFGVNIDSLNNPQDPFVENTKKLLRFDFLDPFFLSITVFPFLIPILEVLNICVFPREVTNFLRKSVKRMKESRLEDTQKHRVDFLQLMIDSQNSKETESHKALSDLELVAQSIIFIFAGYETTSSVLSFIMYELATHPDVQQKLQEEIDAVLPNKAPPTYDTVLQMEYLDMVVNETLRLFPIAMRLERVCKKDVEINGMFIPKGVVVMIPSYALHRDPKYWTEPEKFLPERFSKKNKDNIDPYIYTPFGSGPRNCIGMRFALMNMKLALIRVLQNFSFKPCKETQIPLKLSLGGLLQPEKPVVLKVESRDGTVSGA

With `CCn1c([C@@H](C)NS(=O)(=O)c2ccc(Cl)cc2)nc2ccc(C(F)(F)F)cc21` the inhibition [1] was “Active”, the Activity (Cytochrome P450 3A4) was “Dose-dependent effect” and the Activity (Cytochrome P450 3A5 [2]) was “Active”. For the same compound, the microsomal CLint [3] was over 100 µL/min/mg, the bioavailability [4] was 43% and the Activity (Cytochrome P450 3A5 [5]) was “Dose-dependent effect”. For the same compound, the EC50 [6] was 5 nM, the Activity (Cytochrome P450 1A2) was “Not Active” and the Activity (Cytochrome P450 2B6) was “Not Active”. It also gave a clearance [7] of 1.98 L/h/kg.
